# Published values gathered from unrelated publications.
# Protocols differ between the studies behind these lines.
# Target: Serine/threonine-protein kinase TBK1 (TBK1, Homo sapiens, UniProt Q9UHD2)
# One construct used (Q9UHD2 1-729): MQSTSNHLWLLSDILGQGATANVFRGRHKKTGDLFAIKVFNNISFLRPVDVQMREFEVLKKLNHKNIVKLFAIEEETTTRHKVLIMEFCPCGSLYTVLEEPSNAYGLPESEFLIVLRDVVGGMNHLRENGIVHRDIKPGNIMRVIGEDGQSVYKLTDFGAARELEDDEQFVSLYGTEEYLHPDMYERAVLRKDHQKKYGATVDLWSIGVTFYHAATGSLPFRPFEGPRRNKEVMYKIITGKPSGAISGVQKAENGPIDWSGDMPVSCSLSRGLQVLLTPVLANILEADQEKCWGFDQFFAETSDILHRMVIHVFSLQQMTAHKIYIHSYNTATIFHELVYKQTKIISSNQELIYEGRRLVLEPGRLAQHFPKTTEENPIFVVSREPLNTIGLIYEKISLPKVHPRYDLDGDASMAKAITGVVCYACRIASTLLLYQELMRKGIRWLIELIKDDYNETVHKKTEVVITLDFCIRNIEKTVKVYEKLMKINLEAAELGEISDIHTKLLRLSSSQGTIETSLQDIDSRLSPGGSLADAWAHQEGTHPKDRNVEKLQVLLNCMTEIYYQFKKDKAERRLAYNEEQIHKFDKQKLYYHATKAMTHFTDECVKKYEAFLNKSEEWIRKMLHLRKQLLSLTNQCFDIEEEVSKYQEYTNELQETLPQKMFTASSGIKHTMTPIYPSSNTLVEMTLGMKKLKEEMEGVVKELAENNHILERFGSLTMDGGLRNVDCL
SMILES,read-out,mode,method,tested at,endpoint,value
N#CC1(c2ccccn2)CCN(Cc2cc(C(=O)O)c(=O)n3ccccc23)CC1,cell-free assay,,competition with immobilised ligand,1 µM,remaining binding,98%
C#Cc1n[nH]c2c(-c3cn(C(C)c4ccccn4)c(=O)[nH]c3=O)cc(F)cc12 (centres unmarked),enzyme activity,inhibitor,,1 µM,inhibition,6.5%
Cn1cncc1[C@](O)(COc1ccc(C#N)cc1-c1ccc(OC(F)(F)F)cc1)c1ccc(C#N)cc1,cell-free assay,,competition with immobilised ligand,1 µM,remaining binding,100%
O=c1[nH]c2ccccc2n1C1CCN(Cc2ccc(-c3[nH]c4cc5ncnc5cc4nc3-c3ccccc3)cc2)CC1,cell-free assay,,,0.5 µM,remaining signal,92.7%
COc1cc(Nc2ncc(F)c(Nc3ccc4c(n3)NC(=O)C(C)(C)O4)n2)cc(OC)c1OC,binding,,,10 µM,inhibition,100%
C#Cc1n[nH]c2c(-c3cn([C@@H](C)c4ccccc4)c(=O)[nH]c3=O)cc(F)cc12,enzyme activity,inhibitor,,0.1 µM,inhibition,4.4%
Cc1nn(C)cc1-c1nc2c(N3CCN(Cc4ccc(Cl)cc4)CC3)c(Cl)cnc2[nH]1,binding,,competition with immobilised ligand,1 µM,remaining binding,90%
Cn1cc(-c2cccc(N3CCc4c(sc5c4CC(C)(C)C5)C3=O)c2CO)cc(Nc2ccncn2)c1=O,enzyme activity,inhibitor,,1 µM,inhibition,4%
CC(C)(C)c1cc(C=C(C#N)C#N)cc(Br)c1O,enzyme activity,inhibitor,,0.5 µM,remaining activity,90.2%
Cn1cc(-c2cc(F)cc(N3CCn4c(cc5c4CCCC5)C3=O)c2CO)cc(Nc2ccc(N3CCN(C4COC4)CC3)cn2)c1=O,enzyme activity,inhibitor,,0.1 µM,inhibition,18%
COc1ncccc1-c1cnn2ccc(N3CCN(C(=O)OC(C)C)CC3)nc12,binding,,competition with immobilised ligand,1 µM,remaining binding,78%
